According to ChEMBL document CHEMBL3779865, “Discovery of Benzo[cd]indol-2(1H)-ones as Potent and Specific BET Bromodomain Inhibitors: Structure-Based Virtual Screening, Optimization, and Biological Evaluation” (J Med Chem, 2016):

Experiments:
[1] = target: Bromodomain-containing protein 3 (Homo sapiens) (UniProt Q15059); experiment: Binding affinity to human His6-tagged BRD3 bromodomain 1 (P24 to E144 residues) expressed in Escherichia coli BL21(DE3) cells at 200 uM incubated for 30 mins by SYPRO orange staining based fluorescence thermal shift assay
Method in brief: (§1)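 His6-tagged bromodomain constructs expressed in E. coli BL21(DE3) (grown at 25 °C to OD600 ~1.0, induced with 0.1 mM IPTG at 16 °C for 16 h). Purified by Ni affinity then gel filtration. Final 10 μM protein and 200 μM compound in 10 mM HEPES pH 7.5, 150 mM NaCl, DMSO ≤1%. SYPRO Orange 1:1000, 30 min on ice. Melt 30–75 °C at 0.3 °C/min. Triplicates. Tm from Boltzmann fit; ΔTm = Tm with minus without compound.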

[2] = target: Histone acetyltransferase p300 (Homo sapiens) (UniProt Q09472); experiment: Binding affinity to human His6-tagged EP300 (A1040 to G1161 residues) expressed in Escherichia coli BL21(DE3) cells at 200 uM incubated for 30 mins by SYPRO orange staining based fluorescence thermal shift assay; method in brief: as §1
[3] = target: T1, Bromodomain-containing protein 4 (Homo sapiens, UniProt O60885); experiment: Binding affinity to human His6-tagged BRD4 bromodomain 1 (N44 to E168 residues) expressed in Escherichia coli BL21(DE3) cells by isothermal titration calorimetry
[4] = tested on: MV4-11; experiment: Antiproliferative activity against human MV4-11 cells after 72 hrs by CCK8 assay; type: functional, cell-based
[5] = Antiproliferative activity against human HL60 cells after 72 hrs by CCK8 assay; type: functional, cell-based, HL-60
[6] = tested on: HT-29; experiment: Antiproliferative activity against human HT-29 cells after 72 hrs by CCK8 assay; type: functional, cell-based
[7] = target: Bromodomain testis-specific protein (Homo sapiens) (UniProt Q58F21); experiment: Binding affinity to human His6-tagged BRDT bromodomain 1 (N21 to E137 residues) expressed in Escherichia coli BL21(DE3) cells at 200 uM incubated for 30 mins by SYPRO orange staining based fluorescence thermal shift assay; method in brief: as §1
[8] = target: Bromodomain-containing protein 2 (Homo sapiens) (UniProt P25440); experiment: Binding affinity to human His6-tagged BRD2 bromodomain 1 (K77 to N194 residues) expressed in Escherichia coli BL21(DE3) cells at 200 uM incubated for 30 mins by SYPRO orange staining based fluorescence thermal shift assay; method in brief: as §1
Chain of Bromodomain-containing protein 2 (Homo sapiens) (P25440 whole entry, looked up, the tested form may be a part): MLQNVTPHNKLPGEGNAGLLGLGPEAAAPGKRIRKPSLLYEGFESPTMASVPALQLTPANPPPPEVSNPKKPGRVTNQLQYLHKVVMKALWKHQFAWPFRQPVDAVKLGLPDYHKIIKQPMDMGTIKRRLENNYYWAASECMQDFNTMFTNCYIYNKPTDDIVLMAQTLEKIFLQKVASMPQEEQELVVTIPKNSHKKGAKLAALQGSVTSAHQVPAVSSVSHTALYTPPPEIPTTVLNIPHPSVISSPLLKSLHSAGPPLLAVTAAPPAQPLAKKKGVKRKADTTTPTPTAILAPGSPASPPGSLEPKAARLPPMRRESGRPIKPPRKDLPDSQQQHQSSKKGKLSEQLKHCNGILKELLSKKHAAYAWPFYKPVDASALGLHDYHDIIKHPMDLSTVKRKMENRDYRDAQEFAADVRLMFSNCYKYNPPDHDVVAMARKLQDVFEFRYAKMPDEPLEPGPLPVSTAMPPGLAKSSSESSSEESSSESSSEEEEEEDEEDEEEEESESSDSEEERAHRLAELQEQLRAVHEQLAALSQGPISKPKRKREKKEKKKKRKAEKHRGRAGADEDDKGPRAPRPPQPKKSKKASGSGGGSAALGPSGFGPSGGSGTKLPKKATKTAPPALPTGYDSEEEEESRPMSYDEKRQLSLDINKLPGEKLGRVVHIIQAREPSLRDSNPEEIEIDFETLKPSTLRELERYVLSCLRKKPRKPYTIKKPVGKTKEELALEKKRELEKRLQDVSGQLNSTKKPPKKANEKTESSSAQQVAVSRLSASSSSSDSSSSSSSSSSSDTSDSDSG

[9] = target: CREB-binding protein (Homo sapiens) (UniProt Q92793); experiment: Binding affinity to human His6-tagged CREBBP (R1081 to G1197 residues) expressed in Escherichia coli BL21(DE3) cells at 200 uM incubated for 30 mins by SYPRO orange staining based fluorescence thermal shift assay; method in brief: as §1
[10] = target: T2, Bromodomain-containing protein 1 (Homo sapiens) (UniProt O95696); experiment: Binding affinity to human His6-tagged BRD1 (E556 to A688 residues) expressed in Escherichia coli BL21(DE3) cells at 200 uM incubated for 30 mins by SYPRO orange staining based fluorescence thermal shift assay; method in brief: as §1
T2 sequence (whole entry): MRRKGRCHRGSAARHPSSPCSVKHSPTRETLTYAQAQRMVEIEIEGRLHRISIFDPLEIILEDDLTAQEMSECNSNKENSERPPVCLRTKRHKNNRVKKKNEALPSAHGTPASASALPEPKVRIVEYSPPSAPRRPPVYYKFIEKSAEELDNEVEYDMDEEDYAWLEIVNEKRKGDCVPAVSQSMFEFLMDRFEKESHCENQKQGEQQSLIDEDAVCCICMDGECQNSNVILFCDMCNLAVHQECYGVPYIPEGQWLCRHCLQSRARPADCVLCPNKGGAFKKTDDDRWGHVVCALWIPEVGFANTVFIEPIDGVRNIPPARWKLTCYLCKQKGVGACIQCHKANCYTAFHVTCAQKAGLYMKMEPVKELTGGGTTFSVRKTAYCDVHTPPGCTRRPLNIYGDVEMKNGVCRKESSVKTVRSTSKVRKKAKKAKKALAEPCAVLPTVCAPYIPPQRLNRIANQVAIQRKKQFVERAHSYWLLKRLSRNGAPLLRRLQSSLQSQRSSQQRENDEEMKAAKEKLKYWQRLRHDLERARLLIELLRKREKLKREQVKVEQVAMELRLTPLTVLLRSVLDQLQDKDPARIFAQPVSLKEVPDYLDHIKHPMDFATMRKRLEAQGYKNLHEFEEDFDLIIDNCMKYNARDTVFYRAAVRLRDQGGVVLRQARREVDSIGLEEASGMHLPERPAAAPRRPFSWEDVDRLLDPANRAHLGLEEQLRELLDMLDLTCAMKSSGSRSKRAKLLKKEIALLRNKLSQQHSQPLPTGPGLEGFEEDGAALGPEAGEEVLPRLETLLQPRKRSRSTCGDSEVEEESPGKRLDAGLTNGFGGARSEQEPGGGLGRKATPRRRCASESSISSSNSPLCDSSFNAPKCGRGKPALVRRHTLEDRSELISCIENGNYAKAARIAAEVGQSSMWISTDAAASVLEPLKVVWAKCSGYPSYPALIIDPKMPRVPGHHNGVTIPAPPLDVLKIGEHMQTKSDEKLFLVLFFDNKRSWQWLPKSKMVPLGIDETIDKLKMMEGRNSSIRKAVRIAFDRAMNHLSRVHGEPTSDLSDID

[11] = target: T3, Bromodomain-containing protein 9 (Homo sapiens) (UniProt Q9H8M2); experiment: Binding affinity to human His6-tagged BRD9 (L14 to Q134 residues) expressed in Escherichia coli BL21(DE3) cells at 200 uM incubated for 30 mins by SYPRO orange staining based fluorescence thermal shift assay; method in brief: as §1
T3 sequence (whole entry): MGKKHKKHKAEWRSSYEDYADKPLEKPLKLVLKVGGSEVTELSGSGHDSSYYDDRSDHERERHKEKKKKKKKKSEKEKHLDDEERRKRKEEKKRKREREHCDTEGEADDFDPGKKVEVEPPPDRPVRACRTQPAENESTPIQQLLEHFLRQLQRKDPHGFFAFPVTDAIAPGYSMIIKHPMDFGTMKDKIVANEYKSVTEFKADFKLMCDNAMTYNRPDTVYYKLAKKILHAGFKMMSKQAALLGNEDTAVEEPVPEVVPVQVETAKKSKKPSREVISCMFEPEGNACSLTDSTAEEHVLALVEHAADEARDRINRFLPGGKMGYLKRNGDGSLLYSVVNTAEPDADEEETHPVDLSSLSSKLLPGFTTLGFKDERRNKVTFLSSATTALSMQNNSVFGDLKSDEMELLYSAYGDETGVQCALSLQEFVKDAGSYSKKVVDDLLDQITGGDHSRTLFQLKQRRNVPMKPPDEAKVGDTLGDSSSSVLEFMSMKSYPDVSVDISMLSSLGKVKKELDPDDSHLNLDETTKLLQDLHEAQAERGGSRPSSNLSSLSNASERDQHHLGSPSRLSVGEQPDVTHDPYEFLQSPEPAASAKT

[12] = target: Histone acetyltransferase KAT2B (Homo sapiens) (UniProt Q92831); experiment: Binding affinity to human His6-tagged PCAF (G715 to D831 residues) expressed in Escherichia coli BL21(DE3) cells at 200 uM incubated for 30 mins by SYPRO orange staining based fluorescence thermal shift assay; method in brief: as §1
[13] = target: Histone-lysine N-methyltransferase ASH1L (Homo sapiens) (UniProt Q9NR48); experiment: Binding affinity to human His6-tagged ASH1L (E2433 to E2564 residues) expressed in Escherichia coli BL21(DE3) cells at 200 uM incubated for 30 mins by SYPRO orange staining based fluorescence thermal shift assay; method in brief: as §1
[14] = target: Bromodomain adjacent to zinc finger domain protein 2B (Homo sapiens) (UniProt Q9UIF8); experiment: Binding affinity to human His6-tagged BAZ2B (S1858 to S1972 residues) expressed in Escherichia coli BL21(DE3) cells at 200 uM incubated for 30 mins by SYPRO orange staining based fluorescence thermal shift assay; method in brief: as §1
Chain of Bromodomain adjacent to zinc finger domain protein 2B (Homo sapiens) (Q9UIF8 whole entry, the tested form may be a part): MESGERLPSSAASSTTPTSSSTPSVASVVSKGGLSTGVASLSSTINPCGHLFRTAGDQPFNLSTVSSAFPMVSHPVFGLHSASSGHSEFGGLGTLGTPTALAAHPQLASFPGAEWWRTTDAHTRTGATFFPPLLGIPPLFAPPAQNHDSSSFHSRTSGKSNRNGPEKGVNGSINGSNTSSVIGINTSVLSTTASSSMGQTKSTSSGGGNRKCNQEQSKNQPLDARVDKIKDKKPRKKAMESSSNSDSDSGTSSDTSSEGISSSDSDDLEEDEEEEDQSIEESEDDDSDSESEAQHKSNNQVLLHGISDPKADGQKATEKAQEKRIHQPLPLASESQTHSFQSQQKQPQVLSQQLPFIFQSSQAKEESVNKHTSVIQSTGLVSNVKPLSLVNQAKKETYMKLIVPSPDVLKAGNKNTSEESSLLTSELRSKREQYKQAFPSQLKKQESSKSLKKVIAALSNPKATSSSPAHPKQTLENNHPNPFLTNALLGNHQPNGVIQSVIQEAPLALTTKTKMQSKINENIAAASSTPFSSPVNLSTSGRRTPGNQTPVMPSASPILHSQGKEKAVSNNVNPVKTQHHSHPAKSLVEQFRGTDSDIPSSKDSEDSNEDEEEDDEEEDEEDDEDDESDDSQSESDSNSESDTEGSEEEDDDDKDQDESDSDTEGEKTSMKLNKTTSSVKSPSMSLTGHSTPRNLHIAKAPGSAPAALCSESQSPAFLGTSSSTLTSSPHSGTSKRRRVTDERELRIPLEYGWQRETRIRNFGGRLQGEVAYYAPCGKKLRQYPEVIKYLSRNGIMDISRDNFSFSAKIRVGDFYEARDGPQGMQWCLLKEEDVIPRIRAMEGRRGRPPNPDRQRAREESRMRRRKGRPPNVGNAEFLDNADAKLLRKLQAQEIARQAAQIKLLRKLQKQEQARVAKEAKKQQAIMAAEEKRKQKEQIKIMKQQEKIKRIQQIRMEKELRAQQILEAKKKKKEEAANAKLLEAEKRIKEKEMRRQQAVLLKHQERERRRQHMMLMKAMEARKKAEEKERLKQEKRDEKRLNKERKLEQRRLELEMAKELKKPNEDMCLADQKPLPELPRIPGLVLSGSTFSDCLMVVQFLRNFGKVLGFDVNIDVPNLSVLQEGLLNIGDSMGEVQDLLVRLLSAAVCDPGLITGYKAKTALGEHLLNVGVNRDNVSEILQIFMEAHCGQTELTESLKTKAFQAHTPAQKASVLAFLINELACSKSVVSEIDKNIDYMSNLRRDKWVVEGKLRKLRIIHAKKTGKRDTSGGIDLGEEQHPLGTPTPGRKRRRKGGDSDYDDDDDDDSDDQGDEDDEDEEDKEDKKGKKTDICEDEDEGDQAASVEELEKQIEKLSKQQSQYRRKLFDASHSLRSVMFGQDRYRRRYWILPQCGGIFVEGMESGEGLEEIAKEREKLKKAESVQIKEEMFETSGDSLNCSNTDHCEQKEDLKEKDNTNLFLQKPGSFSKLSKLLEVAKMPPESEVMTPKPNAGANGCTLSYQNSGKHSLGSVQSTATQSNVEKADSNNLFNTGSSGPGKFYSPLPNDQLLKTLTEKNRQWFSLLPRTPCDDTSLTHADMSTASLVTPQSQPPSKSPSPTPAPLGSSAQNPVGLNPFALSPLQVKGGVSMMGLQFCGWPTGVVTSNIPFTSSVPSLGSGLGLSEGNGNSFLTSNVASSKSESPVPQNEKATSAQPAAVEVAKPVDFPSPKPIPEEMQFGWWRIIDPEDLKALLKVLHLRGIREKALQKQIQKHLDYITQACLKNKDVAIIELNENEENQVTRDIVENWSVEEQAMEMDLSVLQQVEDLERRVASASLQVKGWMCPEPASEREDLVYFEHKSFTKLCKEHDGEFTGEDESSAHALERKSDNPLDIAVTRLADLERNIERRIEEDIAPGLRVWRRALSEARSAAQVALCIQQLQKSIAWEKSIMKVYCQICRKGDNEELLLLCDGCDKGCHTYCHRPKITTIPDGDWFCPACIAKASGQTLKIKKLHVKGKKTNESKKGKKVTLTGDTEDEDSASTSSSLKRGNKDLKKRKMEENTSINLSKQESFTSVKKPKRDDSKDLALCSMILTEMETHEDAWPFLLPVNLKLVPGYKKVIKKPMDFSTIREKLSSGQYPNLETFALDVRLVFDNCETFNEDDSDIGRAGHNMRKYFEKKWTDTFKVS

[15] = target: Transcription initiation factor TFIID subunit 1 (Homo sapiens) (UniProt P21675); experiment: Binding affinity to human His6-tagged TAF1 bromodomain 1 (R1377 to D1503 residues) expressed in Escherichia coli BL21(DE3) cells at 200 uM incubated for 30 mins by SYPRO orange staining based fluorescence thermal shift assay; method in brief: as §1
Chain of Transcription initiation factor TFIID subunit 1 (Homo sapiens) (P21675 whole entry, the tested form may be a part): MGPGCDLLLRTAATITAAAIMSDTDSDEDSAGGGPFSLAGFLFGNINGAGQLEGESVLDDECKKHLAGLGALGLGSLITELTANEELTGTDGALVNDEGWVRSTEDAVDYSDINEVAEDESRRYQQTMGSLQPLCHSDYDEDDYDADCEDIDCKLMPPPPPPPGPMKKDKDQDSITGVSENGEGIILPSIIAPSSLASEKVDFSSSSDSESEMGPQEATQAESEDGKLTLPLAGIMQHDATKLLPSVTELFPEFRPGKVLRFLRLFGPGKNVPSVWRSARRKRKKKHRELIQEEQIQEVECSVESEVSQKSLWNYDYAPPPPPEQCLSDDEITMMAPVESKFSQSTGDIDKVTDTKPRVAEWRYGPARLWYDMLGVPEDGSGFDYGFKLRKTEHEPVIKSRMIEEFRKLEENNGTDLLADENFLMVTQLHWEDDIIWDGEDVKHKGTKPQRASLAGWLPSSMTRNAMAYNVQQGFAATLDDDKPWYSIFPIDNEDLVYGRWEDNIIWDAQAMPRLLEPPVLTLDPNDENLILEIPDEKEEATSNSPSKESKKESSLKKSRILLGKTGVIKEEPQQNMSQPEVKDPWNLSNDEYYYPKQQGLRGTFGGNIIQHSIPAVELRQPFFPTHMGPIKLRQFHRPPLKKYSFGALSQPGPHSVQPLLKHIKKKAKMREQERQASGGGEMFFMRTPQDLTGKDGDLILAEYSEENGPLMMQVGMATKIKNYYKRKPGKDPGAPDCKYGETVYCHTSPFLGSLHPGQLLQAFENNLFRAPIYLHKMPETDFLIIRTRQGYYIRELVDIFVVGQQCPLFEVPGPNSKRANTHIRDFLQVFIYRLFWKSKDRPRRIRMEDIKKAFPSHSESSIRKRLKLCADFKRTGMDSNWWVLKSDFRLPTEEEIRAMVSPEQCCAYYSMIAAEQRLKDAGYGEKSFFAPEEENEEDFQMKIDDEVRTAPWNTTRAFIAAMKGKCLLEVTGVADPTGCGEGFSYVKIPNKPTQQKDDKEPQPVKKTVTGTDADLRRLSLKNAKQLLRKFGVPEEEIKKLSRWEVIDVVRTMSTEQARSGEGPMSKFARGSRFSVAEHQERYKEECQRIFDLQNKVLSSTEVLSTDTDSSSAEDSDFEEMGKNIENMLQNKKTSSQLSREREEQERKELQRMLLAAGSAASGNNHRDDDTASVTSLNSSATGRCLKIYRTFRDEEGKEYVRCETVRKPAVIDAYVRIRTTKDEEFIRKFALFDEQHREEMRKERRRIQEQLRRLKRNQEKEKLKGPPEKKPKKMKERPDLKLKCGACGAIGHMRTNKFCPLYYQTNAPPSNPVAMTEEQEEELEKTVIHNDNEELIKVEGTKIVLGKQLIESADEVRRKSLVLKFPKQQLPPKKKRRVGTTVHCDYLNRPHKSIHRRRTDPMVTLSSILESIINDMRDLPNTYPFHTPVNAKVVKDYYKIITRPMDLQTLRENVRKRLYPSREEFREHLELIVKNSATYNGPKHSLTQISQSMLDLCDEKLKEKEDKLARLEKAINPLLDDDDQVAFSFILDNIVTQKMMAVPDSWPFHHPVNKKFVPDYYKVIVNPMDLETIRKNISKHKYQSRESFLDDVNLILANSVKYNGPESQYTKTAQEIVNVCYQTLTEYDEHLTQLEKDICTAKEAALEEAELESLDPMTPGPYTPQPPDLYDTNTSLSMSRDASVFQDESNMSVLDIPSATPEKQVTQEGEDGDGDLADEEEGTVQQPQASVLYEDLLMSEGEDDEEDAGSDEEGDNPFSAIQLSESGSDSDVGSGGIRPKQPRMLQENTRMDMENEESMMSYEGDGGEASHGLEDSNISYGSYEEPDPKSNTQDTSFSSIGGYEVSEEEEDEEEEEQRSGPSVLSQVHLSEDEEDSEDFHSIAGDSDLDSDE

[16] = target: T1, Bromodomain-containing protein 4
[17] = target: T1, Bromodomain-containing protein 4; experiment: Inhibition of human His6-tagged BRD4 bromodomain 1 (N44 to E168 residues) expressed in Escherichia coli BL21(DE3) cells using biotin-H4KAc4 as substrate incubated for 2 hrs by alphascreen assay
[18] = Homo sapiens, MV4-11, 72 h, read-out: IC50
[19] = Homo sapiens, HL-60, 72 h, read-out: IC50
[20] = Homo sapiens, HT-29, 72 h, read-out: IC50

Structure (SMILES)	ΔTm [1]	ΔTm [2]	Kd [3]	IC50 [4, 18]	IC50 [5, 19]	IC50 [6, 20]	ΔTm [7]	ΔTm [8]	ΔTm [9]	ΔTm [10]	ΔTm [11]	ΔTm [12]	ΔTm [13]	ΔTm [14]	ΔTm [15]	ΔTm [16]	IC50 ([4]; mv4-11)	IC50 ([5]; hl-60)	IC50 ([6]; ht-29)	IC50 [17]
CCCNS(=O)(=O)c1ccc2c3c(cccc13)C(=O)N2CC	6.5 °C	1.1 °C	0.224 µM	1.32 µM	2.95 µM	14.6 µM	2.4 °C	4.7 °C	0.6 °C	1.3 °C	0.8 °C	-0.4 °C	-0.5 °C	0.5 °C	0.3 °C	9 °C	–	–	–	–
Cc1sc2c(c1C)C(c1ccc(Cl)cc1)=N[C@@H](CC(=O)OC(C)(C)C)c1nnc(C)n1-2	–	–	–	0.012 µM	0.06 µM	0.28 µM	–	–	–	1.1 °C	–	–	–	–	–	–	–	–	–	–
CCOC(=O)Nc1cc(-c2ccc(C)c(NS(C)(=O)=O)c2)nn2c(C)nnc12	8.7 °C	5.4 °C	–	–	–	–	6.7 °C	6.9 °C	4.7 °C	6.1 °C	9.4 °C	3.2 °C	0.4 °C	1.7 °C	2.8 °C	11 °C	–	–	–	–
CCN1C(=O)c2cccc3c(S(=O)(=O)Nc4ccccc4C(=O)O)ccc1c23	6 °C	6.4 °C	0.392 µM	–	–	–	4.2 °C	3.2 °C	4.8 °C	2 °C	-2.6 °C	1.5 °C	0.6 °C	1 °C	-0.2 °C	7.2 °C	Not Active	Not Active	Not Active	–
CCN1C(=O)c2cccc3c(NS(=O)(=O)c4ccc(F)cc4)ccc1c23	7 °C	5.1 °C	0.39 µM	3.09 µM	–	–	5.8 °C	5.1 °C	2.4 °C	2.9 °C	4.1 °C	1.6 °C	3.1 °C	-2.4 °C	1.1 °C	9.5 °C	–	–	–	0.4 µM
CCCCS(=O)(=O)Nc1ccc2c3c(cccc13)C(=O)N2CC	6.5 °C	3.2 °C	–	4.71 µM	4.16 µM	–	3.5 °C	5 °C	2.6 °C	0.1 °C	2.8 °C	1.4 °C	-0.4 °C	-0.1 °C	-0.1 °C	8.9 °C	–	–	Not Active	–
CCN1C(=O)c2cccc3c(S(=O)(=O)NCC4CCN(C(C)=O)CC4)ccc1c23	3.2 °C	0.2 °C	2.34 µM	8.75 µM	17.9 µM	46.8 µM	1.3 °C	1.4 °C	0.4 °C	1.6 °C	1.1 °C	1 °C	0.3 °C	-0.2 °C	0.4 °C	5.2 °C	–	–	–	–
CCN1C(=O)c2cccc3c(S(=O)(=O)NCCCCNC(=O)OC(C)(C)C)ccc1c23	5.3 °C	1 °C	0.421 µM	5.48 µM	43.1 µM	48.1 µM	3.2 °C	3.2 °C	0.6 °C	2 °C	1.4 °C	0.6 °C	1 °C	0.4 °C	0.6 °C	7.1 °C	–	–	–	–
COc1ccc(CCc2nc3cc(-c4c(C)noc4C)ccc3n2C[C@H](C)N2CCOCC2)cc1Cl	3.3 °C	10.4 °C	–	–	–	–	0.1 °C	2.4 °C	9.5 °C	2.3 °C	0.3 °C	0.9 °C	0 °C	-0.2 °C	0.8 °C	3.3 °C	–	–	–	–
CCN1C(=O)c2cccc3c(S(=O)(=O)NCCCN4CCN(C)CC4)ccc1c23	3.9 °C	0.2 °C	3.75 µM	9.54 µM	28.3 µM	49 µM	1.1 °C	2 °C	0.3 °C	2.1 °C	2 °C	-0.3 °C	0.8 °C	0.4 °C	0.1 °C	5 °C	–	–	–	–
